Experimental data taken from ChEMBL document CHEMBL3351726 (J Med Chem, 2014).
Residues, ends and D or L forms follow the SMILES beside them.

How the values were obtained:
[1] = test system: HEK293; assay: Selectivity ratio of IC50 for rat Nav1.2 expressed in HEK-293 cells to IC50 for human Nav1.7 expressed in HEK-293 cells; assay type: cell-based
[2] = Retention time of the compound measured over 15 mins at flow rate of 1 mL/min by HPLC
[3] = Retention time of the compound measured over 30 mins at flow rate of 1 mL/min by HPLC; assay type: physicochemical; settings: 0.5 h
In short: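 Reversed-phase analytical HPLC or LC−MS on a SymmetryShield RP18 column (5 μm, 4.6 × 150 mm). Gradient 10−60% B over 30 min at 1 mL/min; A = 0.1% TFA in water, B = 0.1% TFA in acetonitrile.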

SMILES	Ratio IC50 [1]	Retention_time [2]	Retention_time [3]
[H][C@]12CSSC[C@@H](C(=O)N[C@@H](CCCCN)C(=O)N[C@@H](CCCCN)C(=O)N[C@@H](CCCCN)C(=O)N[C@@](C)(CC(C)C)C(=O)N[C@@H](Cc3c[nH]c4ccccc34)C(=O)O)NC(=O)[C@H](Cc3c[nH]c4ccccc34)NC(=O)[C@H](CC(C)C)NC(=O)[C@H](CCCNC(=N)N)NC(=O)[C@]3([H])CSSC[C@]([H])(NC(=O)[C@]([H])([C@@H](C)O)NC(=O)[C@H](Cc4c[nH]c5ccccc45)NC(=O)[C@H](CCSC)NC(=O)[C@H](Cc4c[nH]c5ccccc45)NC(=O)[C@H](CCCCN)NC(=O)[C@H](CCC(N)=O)NC(=O)[C@@H](NC(=O)[C@@H](N)Cc4ccc(O)cc4)CSSC[C@]([H])(NC1=O)C(=O)N[C@@H](CCC(=O)O)C(=O)NCC(=O)N[C@@H](CC(C)C)C(=O)N[C@@H](C(C)C)C(=O)N3)C(=O)N[C@@H](CC(=O)O)C(=O)N[C@@H](CO)C(=O)N[C@@H](C)C(=O)N[C@@H](CCCNC(=N)N)C(=O)N[C@@H](CCCCN)C(=O)N2 (HELM PEPTIDE1{Y.C.Q.K.W.M.W.T.C.D.S.A.R.K.C.C.E.G.L.V.C.R.L.W.C.K.K.K.[CC(C)C[C@](C)(N[*:1])C(=O)[*:2]].W}$PEPTIDE1,PEPTIDE1,2:R3-16:R3|PEPTIDE1,PEPTIDE1,9:R3-21:R3|PEPTIDE1,PEPTIDE1,15:R3-25:R3$$$V2.0)	3.5	9.28 min	15.29 min
[H][C@]12CSSC[C@@H](C(=O)N[C@@H](CCCCN)C(=O)N[C@@H](CCCCN)C(=O)N[C@H](C(=O)N[C@@H](CC(C)C)C(=O)N[C@@H](Cc3c[nH]c4ccccc34)C(=O)O)[C@@H](C)CC)NC(=O)[C@H](Cc3c[nH]c4ccccc34)NC(=O)[C@H](CC(C)C)NC(=O)[C@H](CCCNC(=N)N)NC(=O)[C@]3([H])CSSC[C@]([H])(NC(=O)[C@]([H])([C@@H](C)O)NC(=O)[C@H](Cc4c[nH]c5ccccc45)NC(=O)[C@H](CCSC)NC(=O)[C@H](Cc4c[nH]c5ccccc45)NC(=O)[C@H](CCCCN)NC(=O)[C@H](CCC(N)=O)NC(=O)[C@@H](NC(=O)[C@@H](N)Cc4ccc(O)cc4)CSSC[C@]([H])(NC1=O)C(=O)N[C@@H](CCC(=O)O)C(=O)NCC(=O)N[C@@H](CC(C)C)C(=O)N[C@@H](C(C)C)C(=O)N3)C(=O)N[C@@H](CC(=O)O)C(=O)N[C@@H](CO)C(=O)N[C@@H](C)C(=O)N[C@@H](CCCNC(=N)N)C(=O)N[C@@H](CCCCN)C(=O)N2 (HELM PEPTIDE1{Y.C.Q.K.W.M.W.T.C.D.S.A.R.K.C.C.E.G.L.V.C.R.L.W.C.K.K.I.L.W}$PEPTIDE1,PEPTIDE1,2:R3-16:R3|PEPTIDE1,PEPTIDE1,9:R3-21:R3|PEPTIDE1,PEPTIDE1,15:R3-25:R3$$$V2.0)	20	9.54 min	15.95 min
CSCC[C@@H]1NC(=O)[C@H](Cc2c[nH]c3ccccc23)NC(=O)[C@H](CCCCN)NC(=O)[C@H](CCC(N)=O)NC(=O)[C@@H](NC(=O)[C@@H](N)Cc2ccc(O)cc2)CSSC[C@@H]2NC(=O)[C@@H]3CSSC[C@@H](C(=O)N[C@@H](CCCCN)C(=O)N[C@@H](CCCCN)C(=O)N[C@@H](CCCCN)C(=O)N[C@@H](CC(C)C)C(=O)N[C@@H](Cc4c[nH]c5ccccc45)C(=O)O)NC(=O)[C@H](Cc4c[nH]c5ccccc45)NC(=O)[C@H](CC(C)C)NC(=O)[C@H](CCCNC(=N)N)NC(=O)[C@H](CSSC[C@H](NC(=O)[C@H]([C@@H](C)O)NC(=O)[C@H](Cc4c[nH]c5ccccc45)NC1=O)C(=O)N[C@@H](CC(=O)O)C(=O)N[C@@H](CO)C(=O)N[C@@H](CCC(=O)O)C(=O)N[C@@H](CCCNC(=N)N)C(=O)N[C@@H](CCCCN)C(=O)N3)NC(=O)[C@H](C(C)C)NC(=O)[C@H](CC(C)C)NC(=O)CNC(=O)[C@H](CCC(=O)O)NC2=O	26	9.87 min	15.44 min
[H][C@]12CSSC[C@@H](C(=O)N[C@@H](CCCCN)C(=O)N[C@@H](CCCCN)C(=O)N[C@@H](CCCCN)C(=O)N(C)[C@@H](CC(C)C)C(=O)N[C@H](C(=O)O)[C@@H](C)CC)NC(=O)[C@H](Cc3c[nH]c4ccccc34)NC(=O)[C@H](CC(C)C)NC(=O)[C@H](CCCNC(=N)N)NC(=O)[C@]3([H])CSSC[C@]([H])(NC(=O)[C@]([H])([C@@H](C)O)NC(=O)[C@H](Cc4c[nH]c5ccccc45)NC(=O)[C@H](CCSC)NC(=O)[C@H](Cc4c[nH]c5ccccc45)NC(=O)[C@H](CCCCN)NC(=O)[C@H](CCC(N)=O)NC(=O)[C@@H](NC(=O)[C@@H](N)Cc4ccc(O)cc4)CSSC[C@]([H])(NC1=O)C(=O)N[C@@H](CCC(=O)O)C(=O)NCC(=O)N[C@@H](CC(C)C)C(=O)N[C@@H](C(C)C)C(=O)N3)C(=O)N[C@@H](CC(=O)O)C(=O)N[C@@H](CO)C(=O)N[C@@H](C)C(=O)N[C@@H](CCCNC(=N)N)C(=O)N[C@@H](CCCCN)C(=O)N2 (HELM PEPTIDE1{Y.C.Q.K.W.M.W.T.C.D.S.A.R.K.C.C.E.G.L.V.C.R.L.W.C.K.K.K.[meL].I}$PEPTIDE1,PEPTIDE1,2:R3-16:R3|PEPTIDE1,PEPTIDE1,9:R3-21:R3|PEPTIDE1,PEPTIDE1,15:R3-25:R3$$$V2.0)	2.8	8.79 min	14.4 min
CC[C@H](C)[C@H](NC(=O)[C@H](CCCCN)NC(=O)[C@H](CCCCN)NC(=O)[C@@H]1CSSC[C@@H]2NC(=O)[C@H](CCCCN)NC(=O)[C@H](CCCNC(=N)N)NC(=O)[C@H](C)NC(=O)[C@H](CO)NC(=O)[C@H](CC(=O)O)NC(=O)[C@@H]3CSSC[C@H](NC(=O)[C@H](C(C)C)NC(=O)[C@H](CC(C)C)NC(=O)CNC(=O)[C@H](CCC(=O)O)NC(=O)[C@H](CSSC[C@H](NC(=O)[C@@H](N)Cc4ccc(O)cc4)C(=O)N[C@@H](CCC(N)=O)C(=O)N[C@@H](CCCCN)C(=O)N[C@@H](Cc4c[nH]c5ccccc45)C(=O)N[C@@H](CCSC)C(=O)N[C@@H](Cc4c[nH]c5ccccc45)C(=O)N[C@@H]([C@@H](C)O)C(=O)N3)NC2=O)C(=O)N[C@@H](CCCNC(=N)N)C(=O)N[C@@H](CC(C)C)C(=O)N[C@@H](Cc2c[nH]c3ccccc23)C(=O)N1)C(=O)N[C@H](C(=O)N[C@@H](Cc1c[nH]c2ccccc12)C(=O)O)[C@@H](C)CC (HELM PEPTIDE1{Y.C.Q.K.W.M.W.T.C.D.S.A.R.K.C.C.E.G.L.V.C.R.L.W.C.K.K.I.I.W}$PEPTIDE1,PEPTIDE1,2:R3-16:R3|PEPTIDE1,PEPTIDE1,9:R3-21:R3|PEPTIDE1,PEPTIDE1,15:R3-25:R3$$$V2.0)	9	9.29 min	15.83 min
CSCC[C@@H]1NC(=O)CNC(=O)[C@H](CCC(=O)O)NC(=O)[C@@H]2CSSC[C@H](NC(=O)[C@@H](N)Cc3ccc(O)cc3)C(=O)N[C@@H](CCC(N)=O)C(=O)N[C@@H](CCCCN)C(=O)N[C@@H](Cc3c[nH]c4ccccc34)C(=O)N[C@@H](CCSC)C(=O)N[C@@H](Cc3c[nH]c4ccccc34)C(=O)N[C@@H]([C@@H](C)O)C(=O)N[C@H]3CSSC[C@H](NC(=O)[C@H](C(C)C)NC1=O)C(=O)N[C@@H](CCCNC(=N)N)C(=O)N[C@@H](CC(C)C)C(=O)N[C@@H](Cc1c[nH]c4ccccc14)C(=O)N[C@H](C(=O)N[C@@H](CCCCN)C(=O)N[C@@H](CCCCN)C(=O)N[C@@H](CCCCN)C(=O)N[C@@H](CC(C)C)C(=O)N[C@@H](Cc1c[nH]c4ccccc14)C(N)=O)CSSC[C@H](NC(=O)[C@H](CCCCN)NC(=O)[C@H](CCCNC(=N)N)NC(=O)[C@H](CCC(=O)O)NC(=O)[C@H](CO)NC(=O)[C@H](CC(=O)O)NC3=O)C(=O)N2		9 min	14.78 min
CSCC[C@@H]1NC(=O)CNC(=O)[C@H](CCC(=O)O)NC(=O)[C@@H]2CSSC[C@H](NC(=O)[C@@H](N)Cc3ccc(O)cc3)C(=O)N[C@@H](CCC(N)=O)C(=O)N[C@@H](CCCCN)C(=O)N[C@@H](Cc3c[nH]c4ccccc34)C(=O)N[C@@H](CCSC)C(=O)N[C@@H](Cc3c[nH]c4ccccc34)C(=O)N[C@@H]([C@@H](C)O)C(=O)N[C@H]3CSSC[C@H](NC(=O)[C@H](C(C)C)NC1=O)C(=O)N[C@@H](CCCNC(=N)N)C(=O)N[C@@H](CC(C)C)C(=O)N[C@@H](Cc1c[nH]c4ccccc14)C(=O)N[C@H](C(=O)N[C@@H](CCCCN)C(=O)N[C@@H](CCCCN)C(=O)N[C@@H](CCCCN)C(=O)N[C@@H](CC(C)C)C(=O)N[C@@H](Cc1c[nH]c4ccccc14)C(=O)O)CSSC[C@H](NC(=O)[C@H](CCCCN)NC(=O)[C@H](CCCNC(=N)N)NC(=O)[C@H](CCC(=O)O)NC(=O)[C@H](CO)NC(=O)[C@H](CC(=O)O)NC3=O)C(=O)N2		9.35 min	14.54 min
[H][C@]12CSSC[C@@H](C(=O)N[C@@H](CCCCN)C(=O)N[C@@H](CCCCN)C(=O)N[C@H](C(=O)N[C@H](C(=O)O)[C@@H](C)CC)[C@@H](C)CC)NC(=O)[C@H](Cc3c[nH]c4ccccc34)NC(=O)[C@H](CC(C)C)NC(=O)[C@H](CCCNC(=N)N)NC(=O)[C@]3([H])CSSC[C@]([H])(NC(=O)[C@]([H])([C@@H](C)O)NC(=O)[C@H](Cc4c[nH]c5ccccc45)NC(=O)[C@H](CCSC)NC(=O)[C@H](Cc4c[nH]c5ccccc45)NC(=O)[C@H](CCCCN)NC(=O)[C@H](CCC(N)=O)NC(=O)[C@@H](NC(=O)[C@@H](N)Cc4ccc(O)cc4)CSSC[C@]([H])(NC1=O)C(=O)N[C@@H](CCC(=O)O)C(=O)NCC(=O)N[C@@H](CC(C)C)C(=O)N[C@@H](C(C)C)C(=O)N3)C(=O)N[C@@H](CC(=O)O)C(=O)N[C@@H](CO)C(=O)N[C@@H](C)C(=O)N[C@@H](CCCNC(=N)N)C(=O)N[C@@H](CCCCN)C(=O)N2 (HELM PEPTIDE1{Y.C.Q.K.W.M.W.T.C.D.S.A.R.K.C.C.E.G.L.V.C.R.L.W.C.K.K.I.I}$PEPTIDE1,PEPTIDE1,2:R3-16:R3|PEPTIDE1,PEPTIDE1,9:R3-21:R3|PEPTIDE1,PEPTIDE1,15:R3-25:R3$$$V2.0)		7.9 min	12.58 min
